Results as given in ChEMBL document CHEMBL1129795, “2-Azetidinone cholesterol absorption inhibitors: structure-activity relationships on the heterocyclic nucleus” (1996).

Columns and labels:
[1] = system: Cricetinae gen. sp.; experiment: In vivo cholesterol absorption inhibitory activity using 7-day cholesterol-fed hamster model (expressed as percent change in serum cholesterol at 50 mg/kg/day); format: functional, Cricetulus griseus
How it was run: (§1)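 Hamsters were fed a high-cholesterol diet for 7 days and gavaged once daily with compound in 0.2 mL corn oil. On the last day, animals were sacrificed and hepatic and serum lipids were determined. Results are given as percent change in hepatic cholesteryl ester or serum cholesterol concentration versus diet-fed controls gavaged with corn oil without drug.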

[2] = system: Cricetinae gen. sp.; experiment: In vivo for cholesterol absorption inhibitory activity using 7-day cholesterol-fed hamster model (expressed as percent change in cholesteryl esters at 50 mg/kg/day); format: functional, Cricetulus griseus; how it was run: as §1

Structure (SMILES) | Change [1] | Change [2]
COc1ccc([C@H]2N(c3ccccc3)C(=O)[C@@]2(F)CCCc2ccccc2)cc1 | -30% | -94%
COc1ccc(N2C(=O)[C@H](CCCc3ccccc3)[C@H]2c2ccc3c(c2)OCO3)cc1 | 0% | -19%
COc1ccc(N2C(=O)[C@@H](CCCc3ccccc3)[C@H]2c2ccc3c(c2)OCO3)cc1 | 0% | 0%
COc1ccc([C@@H]2[C@@H](CCCc3ccccc3)C(=O)N2C(C)C)cc1 | -16% | -30%
COc1ccc(N[C@H](c2ccc(OC)cc2)[C@@H](CCCc2ccccc2)C(=O)O)cc1 | -8% | 0%
COCc1ccc([C@@H]2[C@@H](CCCc3ccccc3)C(=O)N2c2ccc(OC)cc2)cc1 | -27% | -56%
COc1ccc([C@@H]2[C@@H](CCCc3ccccc3)C(=O)N2c2ccc(F)cc2)cc1 | -38% | -95%
COc1ccc([C@@H]2[C@H](C)C(=O)N2c2ccc(OC)cc2)cc1 | 0% | 0%
COc1ccc([C@@H]2[C@H](CCc3ccccc3)C(=O)N2c2ccc(OC)cc2)cc1 | 0% | -19%
COc1ccc(N2C(=O)[C@H](CCCc3ccccc3)[C@H]2c2ccc(OCc3ccccc3)cc2)cc1 | -15% | -48%
COc1ccc(N2C(=O)[C@H](CCCc3ccccc3)[C@H]2c2ccc(N(C)C)cc2)cc1 | -29% | -60%
COc1ccc([C@@H]2[C@@H](CCCc3ccccc3)C(=O)N2c2ccc(OC(F)(F)F)cc2)cc1 | -34% | -85%
C=CCOc1ccc(N2C(=O)[C@H](CCCc3ccccc3)[C@H]2c2ccc(OC)cc2)cc1 | -44% | -90%
COc1ccc([C@@H]2[C@@H](CCCc3ccccc3)C(=O)N2c2ccc([S+](C)[O-])cc2)cc1 (stereo not given in full) | -11% | 0%
CCCOc1ccc([C@@H]2[C@@H](CCCc3ccccc3)C(=O)N2c2ccc(OC)cc2)cc1 | -40% | -95%
COc1ccc([C@@H]2[C@@H](CCCc3ccccc3)C(=O)N2c2c(OC)cc(OC)cc2OC)cc1 | 0% | 0%
CCCCOc1ccc([C@@H]2[C@H](CCCc3ccccc3)C(=O)N2c2ccc(OC)cc2)cc1 | -15% | -70%
COc1ccc([C@H]2N(c3ccc(OC)cc3)C(=O)[C@@]2(C)CCCc2ccccc2)cc1 | 0% | -56%

Structure (SMILES) | Change [1] | Change [2]
COc1ccc(N2C(=O)[C@H](CCCc3ccccc3)[C@H]2c2ccc(NC(C)=O)cc2)cc1 | -4% | -26%
COc1ccc(N2C(=O)[C@H](CCCc3ccccc3)[C@H]2c2ccc(NS(C)(=O)=O)cc2)cc1 | -8% | -46%
COc1ccc([C@H]2NC(=O)[C@@H]2CCCc2ccccc2)cc1 | 0% | 0%
COc1ccc(N2C(=O)[C@@H](CCCc3ccccc3)[C@H]2c2ccccc2)cc1 | 0% | 0%
COc1ccc([C@@H]2[C@@H](CCCc3ccccc3)C(=O)N2c2ccc(C)cc2)cc1 | -38% | -90%
CC[C@@]1(c2ccccc2)C(=O)N(c2ccc(OC)cc2)[C@@H]1c1ccc(OC)cc1 | 0% | -28%
COc1ccc(CN2C(=O)[C@H](CCCc3ccccc3)[C@H]2c2ccc(OC)cc2)cc1 | 0% | -26%
COc1ccc([C@@H]2[C@@H](CCCc3ccccc3)C(=S)N2c2ccc(OC)cc2)cc1 | 0% | -23%
CCN1C(=O)[C@H](CCCc2ccccc2)[C@H]1c1ccc(OC)cc1 | -13% | -21%
COc1ccc(N2C(=O)[C@H](CCCc3ccccc3)[C@H]2c2ccc([S+](C)[O-])cc2)cc1 (stereo not given in full) | -17% | -32%
COc1ccc([C@@H]2[C@@H](CCCc3ccccc3)C(=O)N2c2ccc3c(c2)OCO3)cc1 | -19% | -52%
COc1ccc([C@@H]2[C@H](CCCC3CCCCC3)C(=O)N2c2ccc(OC)cc2)cc1 | 12% | -28%
COc1ccc([C@@H]2[C@H](CCCCc3ccccc3)C(=O)N2c2ccc(OC)cc2)cc1 | -28% | -72%
COc1ccc(N2C(=O)[C@H](CCCc3ccccc3)[C@H]2c2ccc(SC)cc2)cc1 | 0% | 0%
COc1ccc(N2C(=O)C(CCCc3ccccc3)C2(c2ccc(OC)cc2)c2ccc(OC)cc2)cc1 (stereo not given) | -9% | 0%
COc1ccc(N2C(=O)[C@H](CCCc3ccccc3)[C@H]2c2ccc(S(C)(=O)=O)cc2)cc1 | -26% | -75%
COc1ccc(N2C(=O)[C@H](CCCc3ccccc3)[C@H]2c2ccc(OC(C)(C)C)cc2)cc1 | -26% | -80%
